Assay results reported in ChEMBL document CHEMBL2021903, “3-Deoxy-3,4-dehydro analogs of XM462. Preparation and activity on sphingolipid metabolism and cell fate” (Bioorg Med Chem, 2012).
Activity calls are given as the source filed them. The rule behind the calls is not given here.

Assays:
Acid ceramidase = target: T1, Acid ceramidase (Homo sapiens, UniProt Q13510); assay: Inhibition of aCDase in Moh.pAS AcCer10X cells using RBM14C12 as substrate after 1 hr by HPLC-FD analysis; format: cell-based
T1 sequence (Q13510 whole entry): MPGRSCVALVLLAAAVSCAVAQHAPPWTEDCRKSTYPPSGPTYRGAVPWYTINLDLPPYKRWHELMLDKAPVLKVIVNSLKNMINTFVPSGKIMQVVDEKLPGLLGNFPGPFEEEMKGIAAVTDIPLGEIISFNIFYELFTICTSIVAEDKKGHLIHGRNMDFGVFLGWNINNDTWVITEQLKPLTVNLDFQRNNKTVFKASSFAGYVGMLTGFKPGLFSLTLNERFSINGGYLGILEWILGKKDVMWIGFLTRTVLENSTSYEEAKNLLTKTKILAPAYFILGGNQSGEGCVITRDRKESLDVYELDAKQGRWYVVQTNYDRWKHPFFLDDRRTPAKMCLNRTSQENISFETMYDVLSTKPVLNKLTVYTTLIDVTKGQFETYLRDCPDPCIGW

A549 [1] = assay: Effect on sphingolipidome in human A549 cells assessed as increase in C18-ceramide per 10^6 cells at 10 uM after 24 hrs by UPLC-TOF analysis (reference value: 4.8 +/- 0.5 pmol/10^6 cells); format: functional
Method in brief: (§1)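 Cells incubated with compound at 10 µM, 24 h (A549) or 14 h (HCT116); lipids then extracted and profiled. Long-chain bases and phosphates were read by LC-MS/MS (positive electrospray, selected reaction monitoring, C17-dihydrosphingosine and C17-dihydrosphingosine-1-phosphate transitions monitored). Amounts expressed as pmol per 10⁶ cells. Mean ± SD of triplicates; unpaired two-tailed t-test versus control.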

HCT-116 [2] = assay: Effect on sphingolipidome in human HCT116 cells assessed as increase in dihydroceramide per 10^6 cells at 10 uM after 14 hrs by UPLC-TOF analysis relative to control; format: functional; method in brief: as §1
HCT-116 [3] = assay: Effect on sphingolipidome in human HCT116 cells assessed as increase in dihydrosphingomyelins per 10^6 cells at 10 uM after 14 hrs by UPLC-TOF analysis relative to control; format: functional, cell-based; method in brief: as §1
HCT-116 [4] = assay: Effect on sphingolipidome in human HCT116 cells assessed as increase in glucosyldihydroceramides per 10^6 cells at 10 uM after 14 hrs by UPLC-TOF analysis relative to control; format: functional, cell-based; method in brief: as §1
HCT-116 [5] = assay: Effect on sphingolipidome in human HCT116 cells assessed as reduction in glucosylceramides per 10^6 cells at 10 uM after 14 hrs by UPLC-TOF analysis relative to control; format: functional, cell-based; method in brief: as §1
HCT-116 [6] = assay: Effect on sphingolipidome in human HCT116 cells assessed as reduction in sphingomyelins per 10^6 cells at 10 uM after 14 hrs by UPLC-TOF analysis relative to control; format: functional, cell-based; method in brief: as §1
HCT-116 [7] = assay: Effect on sphingolipidome in human HCT116 cells assessed as increase in C18-ceramide per 10^6 cells at 10 uM after 14 hrs by UPLC-TOF analysis relative to control (reference value: 3.9 +/- 0.3 pmol/10^6 cells); format: functional; method in brief: as §1
HCT-116 [8] = assay: Effect on sphingolipidome in human HCT116 cells assessed as reduction in C24-ceramide per 10^6 cells at 10 uM after 14 hrs by UPLC-TOF analysis relative to control; format: functional, cell-based; method in brief: as §1
HCT-116 [9] = assay: Effect on sphingolipidome in human HCT116 cells assessed as reduction in C16-sphingomyelin per 10^6 cells at 10 uM after 14 hrs by UPLC-TOF analysis relative to control; format: functional, cell-based; method in brief: as §1
HCT-116 [10] = assay: Effect on sphingolipidome in human HCT116 cells assessed as sphingosine-1-phosphate level per 10^6 cells at 10 uM after 14 hrs by UPLC-TOF analysis (reference value: 1.49 +/- 0.70/10^6 cells); format: functional; method in brief: as §1
HCT-116 [11] = assay: Effect on sphingolipidome in human HCT116 cells assessed as dihydrosphingosine-1-phosphate level per 10^6 cells at 10 uM after 14 hrs […] relative to control; format: functional, cell-based
HCT-116 [12] = assay: Cytotoxicity against human HCT116 cells after 24 hrs by MTT assay; format: functional; conditions: HCT-116, 24 h, read-out: LD50 (the source's name)
Method in brief: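 Cells seeded at 10⁵ cells/mL; after 24 h medium replaced with fresh medium with or without test compounds across a concentration range. Viable cells counted by MTT after 24 h of treatment. LD₅₀ (µM) obtained by regression analysis of dose–response curves from two experiments with triplicates. HCT116 kept in low-glucose DMEM with 10% FBS at 37 °C, 5% CO2; cells used at about 80% confluence.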

HCT-116 [13] = assay: Induction of apoptosis in human HCT116 cells at 15 uM after 14 hrs by Annexin V-propidium iodide staining based flow cytometry; format: functional, cell-based
Method in brief: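 HCT116 (clone 40–16) in low-glucose DMEM with 10% FBS and 1% penicillin–streptomycin, seeded 2.5×10⁵ cells/mL. After 24 h, medium replaced with compound-containing medium; ethanol vehicle to controls. After incubation, cells PBS-washed, trypsinized, stained with Annexin V and propidium iodide, analysed by flow cytometry. Mean ± SD, 3 experiments in triplicate.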

HCT-116 [14] = assay: Induction of […] in human HCT116 cells at 20 uM after 14 hrs by Annexin V-propidium iodide staining based flow cytometry; format: functional
A549 [15] = assay: Effect on sphingolipidome in human A549 cells assessed as increase in dihydroceramide per 10^6 cells at 10 uM after 24 hrs by UPLC-TOF analysis relative to control; format: functional; method in brief: as §1
[16] = target: T2, Sphingolipid delta(4)-desaturase DES1 (Homo sapiens) (UniProt O15121); assay: Inhibition of Des1 in human A549 cells assessed as formation of CerC6NBD from dhCerC6NBD at =>100 uM after 4 hrs by HPLC-FD analysis; format: cell-based
T2 sequence (whole entry): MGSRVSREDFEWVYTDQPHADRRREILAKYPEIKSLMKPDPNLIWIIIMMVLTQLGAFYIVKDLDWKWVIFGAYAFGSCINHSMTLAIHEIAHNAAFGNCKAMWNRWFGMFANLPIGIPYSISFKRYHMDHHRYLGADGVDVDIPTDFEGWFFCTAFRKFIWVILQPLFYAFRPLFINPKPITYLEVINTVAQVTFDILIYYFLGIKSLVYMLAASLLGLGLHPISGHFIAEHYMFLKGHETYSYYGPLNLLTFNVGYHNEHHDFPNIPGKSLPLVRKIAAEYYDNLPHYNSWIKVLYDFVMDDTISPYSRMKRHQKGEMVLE
Method in brief: (§2)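 Des1 activity in A549 and HCT116 cells: intact cells seeded 2×10⁵/well and incubated 4 h with dhCerC6NBD and compound. Dose–response used cell lysates incubated 4 h with 10 µM dhCerC6NBD plus graded compound. CerC6NBD measured by HPLC with fluorescence detection. IC50 from sigmoidal variable-slope regression; mean ± SD, three experiments in triplicate.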

[17] = target: T2, Sphingolipid delta(4)-desaturase DES1 (Homo sapiens); assay: Inhibition of Des1 in human HCT116 cells assessed as formation of CerC6NBD from dhCerC6NBD at =>100 uM after 4 hrs by HPLC-FD analysis; format: cell-based; conditions: HCT-116; method in brief: as §2

Compound	IC50 (Acid ceramidase) [µM]	Activity (A549 [1]) [pmol]	fold change (FC) (HCT-116 [2])	Activity (HCT-116 [3])	Activity (HCT-116 [4])	Activity (HCT-116 [5])	Activity (HCT-116 [6])	Activity (HCT-116 [7]) [pmol]	Activity (HCT-116 [8])	Activity (HCT-116 [9])	Activity (HCT-116 [10]) [pmol]	Activity (HCT-116 [11])	CC50 (HCT-116 [12]) [µM]	Activity (HCT-116 [13])	Activity (HCT-116 [14])	fold change (FC) (A549 [15])	inhibition [16] [%]	inhibition [17] [%]
CCCCCCCCCCCCCS/C=C/[C@H](CO)NC(=O)CCCCCCC	77	11.5	8.5	Active	Active	Active	Active	16	Active	Active	1.25	inactive	28	Active	inactive	3.5	–	–
CCCCCCCCCCCCCS/C=C/[C@H](CO)NC(=O)C(C)(C)C	51	7	4.5	Active	Active	Active	Active	10.8	Active	Active	2.17	inactive	30	Active	inactive	1.9	50	50
CCCCCCCCCCCCCS/C=C/[C@H](CO)NC(=O)c1ccc(C(C)(C)C)cc1	315	–	–	–	–	–	–	–	–	–	–	–	81	–	–	–	50	50
